# Measurements of several laboratories.
# Protocols differ between the studies behind these lines.
# Target: Tyrosine-protein kinase Blk (BLK, Homo sapiens, UniProt P51451)
Structure (SMILES),assay,conditions,quantity,value
COc1ccc2oc(-c3ccc4nc(N)oc4c3)c/c(=N\c3ccccc3NC(=O)CCN)c2c1,binding,1 µM,remaining binding,92%
C1=C/COCc2cc(ccc2OCCN2CCCC2)Nc2nccc(n2)-c2cccc(c2)COC/1,binding,0.1 µM,remaining binding,97%
CC#CC(=O)N1CCC[C@H]1c1nc(-c2ccc(C(=O)Nc3ccccn3)cc2)c2c(N)nccn12,"enzyme activity, inhibitor",1 µM,inhibition,47%
C[C@H]1CC[C@H](n2c3cnccc3c3cnc(Nc4ccc5c(n4)CCN(C(=O)CO)C5)nc32)CC1,"cell-free assay, competition with immobilised ligand",1 µM,remaining binding,53%
CC(C)S(=O)(=O)c1ccc2nccc(Nc3ccc4sc(C5CCCC5)nc4c3)c2c1,"enzyme activity, inhibitor",1 µM,activity vs control,80%
CO[C@@H]1[C@H](N(C)C(=O)c2ccccc2)C[C@H]2O[C@]1(C)n1c3ccccc3c3c4c(c5c6ccccc6n2c5c31)C(=O)NC4,"enzyme activity, inhibitor",1 µM,inhibition,79%
Cc1ccc(NC(=O)c2ccnc(C(F)(F)F)c2)cc1-c1cc(OCCO)nc(N2CCOCC2)c1,"binding, competition with immobilised ligand",1 µM,remaining binding,100%
CCCCC(=O)Nc1ccc(-c2ccc3ncn(CCC)c(=O)c3c2)cn1,"binding, competition with immobilised ligand",0.5 µM,remaining binding,83%
